Test results: ChEMBL document CHEMBL1799999, “N-benzoylated phenoxazines and phenothiazines: synthesis, antiproliferative activity, and inhibition of tubulin polymerization” (J Med Chem, 2011)
The source made the active and inactive calls. The calls are words filed in the database; no cut-off is given here.

Legend:
K562 [1] = assay: Antiproliferative activity against human K562 cells after 48 hrs by hemocytometric analysis; format: functional, cell-based; conditions: K562, 48 h
Outline: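 K562 cells in RPMI 1640 with 10% FBS at 37 °C/5% CO2, plated at 2 × 10^5 cells/mL. Compounds in DMSO/methanol 1:1, final vehicle 0.5%. Cells counted in a Neubauer hemocytometer after 48 h and expressed as % of untreated control. Triplicate wells, three experiments; IC50 by nonlinear regression.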

Tubulin = Tubulin (Sus scrofa, UniProt P02554+P02550); assay: Inhibition of pig tubulin polymerization determined after 45 mins at 37 degC by turbidimetric analysis; format: protein assay
Outline: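 Microtubule protein (80–90% tubulin with MAPs) from porcine brain, isolated by two cold/warm cycles. Buffer: 20 mM PIPES pH 6.8, 80 mM NaCl, 0.5 mM MgCl2, 1 mM EGTA, 1 mM DTT. Protein at 1.2 mg/mL (about 10 μM tubulin) with 0.6 mM GTP, 1% DMSO, 37 °C.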

NCI-H460 = assay: Antiproliferative activity against human NCI-H460 cells after 48 hrs by alamar blue assay; format: functional, cell-based; conditions: NCI-H460, 48 h
Outline: (§1)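 Cells seeded in growth medium and grown 24 h at 37 °C/5% CO2. 10 mM DMSO stocks diluted in half-log steps into medium, final DMSO 0.316%. After 45 h of compound exposure, AlamarBlue (resazurin) added for a further 3 h, giving 48 h total. Fluorescence read at 590 nm against untreated and cell-free blanks. At least two replicates; IC50 by nonlinear regression.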

DLD-1 = assay: Antiproliferative activity against human DLD1 cells after 48 hrs by alamar blue assay; format: functional, cell-based; conditions: DLD-1, 48 h; outline: as §1
SW480 = assay: Antiproliferative activity against human SW480 cells after 48 hrs by alamar blue assay; format: functional, cell-based; conditions: SW480, 48 h; outline: as §1
COLO 205 = assay: Antiproliferative activity against human COLO205 cells after 48 hrs by alamar blue assay; format: functional, cell-based; conditions: COLO 205, 48 h; outline: as §1
BT-549 = assay: Antiproliferative activity against human BT549 cells after 48 hrs by alamar blue assay; format: functional, cell-based; conditions: BT-549, 48 h; outline: as §1
SK-OV-3 = assay: Antiproliferative activity against human SKOV3 cells after 48 hrs by alamar blue assay; format: functional, cell-based; conditions: SK-OV-3, 48 h; outline: as §1
cells = conditions: Homo sapiens, 451Lu, 48 h
K562 [2] = assay: Cell cycle arrest in human K562 cells assessed as accumulation at G2/M phase at 0.003 to. 1 ug/ml after 24 hrs by flow cytometric analysis; format: functional, cell-based
Outline: (§2)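 K562 cells (2 × 10^5/mL) exposed to graded concentrations for 24 h at 37 °C; vehicle DMSO/MeOH 1:1. Washed in PBS, fixed in ice-cold 70% ethanol, stained 30 min with propidium iodide 0.02 mg/mL plus RNase 0.2 mg/mL. DNA content read by flow cytometry with 488 nm excitation; G2/M fraction scored.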

K562 [3] = assay: Cell cycle arrest in human K562 cells assessed as accumulation at G2/M phase at 30 nM after 24 hrs by flow cytometric analysis; format: functional, cell-based; outline: as §2
[4] = Antiproliferative activity against human resting PBMC after 72 hrs by sulforhodamine staining method; format: cell-based
Outline: (§3)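 Panel of 83 solid-tumour lines plus resting PBMC, run by the DTP NCI sulforhodamine B staining protocol. Compound exposure 72 h, concentrations from 0.0001 to 10 μM. GI50 taken per line; z-scores computed relative to the panel mean GI50.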

ASPC1 = assay: Antiproliferative activity against human AsPC1 cells after 72 hrs by sulforhodamine staining method; format: functional; conditions: ASPC1, 72 h; outline: as §3
Potorous tridactylus = assay: Inhibition of tubulin polymerization in Potorous tridactylus Ptk2 cells assessed as destruction of microtubule network at 5 uM after 1 hr by immunofluorescence assay
Outline: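 PtK2 cells exposed 1 h to 5 μM compound in RPMI medium with 2% DMSO; solvent-only controls. Microtubules labelled with Cy3-anti-tubulin antibody and examined by immunofluorescence microscopy.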

Compound | IC50 (K562 [1]) [nM] | IC50 (Tubulin) [nM] | further results
COc1cc(C(=O)N2c3ccccc3S(=O)(=O)c3ccc(Cl)cc32)cc(OC)c1OC | 4200 | > 10000 | 
COc1ccc(C(=O)N2c3ccccc3S(=O)(=O)c3ccc(Cl)cc32)cc1 | 800 | 1050 | 
COc1ccc(C(=O)N2c3ccccc3[S+]([O-])c3ccccc32)cc1 | 420 | 9390 | 
COc1cc(C(=O)N2c3ccccc3Oc3ccc(Cl)cc32)cc(OC)c1O | 4630 | 680 | 
CC(=O)O[C@H]1C(=O)[C@@]2(C)[C@H]([C@H](OC(=O)c3ccccc3)[C@]3(O)C[C@H](OC(=O)[C@H](O)[C@@H](NC(=O)c4ccccc4)c4ccccc4)C(C)=C1C3(C)C)[C@]1(OC(C)=O)CO[C@@H]1C[C@@H]2O [PACLITAXEL] |  |  | IC50 (NCI-H460): 4 nM; IC50 (DLD-1): 50 nM; IC50 (SW480): 11 nM; IC50 (COLO 205): 5 nM; IC50 (BT-549): 6 nM; IC50 (SK-OV-3): 6 nM
N#Cc1ccc2c(c1)Oc1ccccc1N2C(=O)c1ccc(Cl)cc1 | 490 | 2390 | 
COc1ccc(C(=O)N2c3ccccc3[S+]([O-])c3ccc(Cl)cc32)cc1 (configuration not stated) | 1400 | 2790 | 
COc1ccc(C(=O)N2c3ccccc3Sc3ccccc32)cc1OCc1ccccc1 | > 30000 |  | 
COc1ccc(C(=O)N2c3ccccc3Sc3ccc(OC)cc32)cc1 | 970 | 3230 | 
COc1ccc(C(=O)N2c3ccccc3S(=O)(=O)c3ccccc32)cc1O | 180 | 3000 | 
COc1ccc(C(=O)N2c3ccccc3[S+]([O-])c3ccccc32)cc1O | 300 | 8400 | 
COc1ccc(C(=O)N2c3ccccc3Oc3ccccc32)cc1 | 33 | 1100 | IC50 (NCI-H460): 270 nM; IC50 (cells): 60 nM; IC50 (DLD-1): 250 nM; IC50 (SW480): 240 nM; IC50 (COLO 205): 240 nM; IC50 (BT-549): 120 nM; IC50 (SK-OV-3): 210 nM
Clc1ccc2c(c1)Nc1ccccc1S2 | > 100000 |  | 
COc1cc(C(=O)N2c3ccccc3[S+]([O-])c3ccc(Cl)cc32)cc(OC)c1OC (configuration not stated) | 35000 | > 10000 | 
O=C(c1ccccc1)N1c2ccccc2[S+]([O-])c2ccc(Cl)cc21 (configuration not stated) | > 30000 |  | 
O=C(c1ccccc1)N1c2ccccc2Sc2ccccc21 | > 30000 |  | 
COc1ccc(C(=O)N2c3ccccc3Oc3cc(C#N)ccc32)cc1 | 14 | 730 | IC50 (NCI-H460): 15 nM; IC50 (cells): 2 nM; Activity (K562 [2]): Active; IC50 (DLD-1): 9 nM; Activity (K562 [3]): Active; IC50 (SW480): 8 nM; GI50 at 72 h [4]: > 10000 nM; IC50 (COLO 205): 6 nM; IC50 (BT-549): 8 nM; GI50 (ASPC1): > 10000 nM; IC50 (SK-OV-3): 6 nM
COc1ccc(C(=O)CN2c3ccccc3Oc3ccc(Cl)cc32)cc1 | > 20000 |  | 
COc1ccc(C(=O)N2c3ccccc3Oc3ccc(C#N)cc32)cc1 | 160 | 2700 | 
O=C(c1ccc([N+](=O)[O-])cc1)N1c2ccccc2Oc2ccc(Cl)cc21 | > 80000 | 5030 | 

Compound | IC50 (K562 [1]) [nM] | IC50 (Tubulin) [nM] | further results
COc1ccc(C(=O)N2c3ccccc3Sc3ccc(Cl)cc32)cc1 | 840 | 870 | 
N#Cc1ccc2c(c1)Oc1ccccc1N2C(=O)c1ccccc1 | 230 | 1200 | 
COc1ccc(C(=O)N2c3ccccc3Oc3ccc(Cl)cc32)cc1 | 140 | 570 | IC50 (NCI-H460): 680 nM; IC50 (cells): 90 nM; IC50 (DLD-1): 540 nM; IC50 (SW480): 530 nM; IC50 (COLO 205): 430 nM; IC50 (BT-549): 330 nM; IC50 (SK-OV-3): 350 nM
COc1cc(C(=O)N2c3ccccc3Sc3ccc(Cl)cc32)cc(OC)c1OC | 11000 | > 10000 | 
COc1ccc(C(=O)N2c3ccccc3Sc3ccccc32)cc1O | 210 | 1400 | 
COc1cc(C(=O)N2c3ccccc3S(=O)(=O)c3ccccc32)cc(OC)c1OC | 2600 | 2460 | 
COc1cc(C(=O)N2c3ccccc3[S+]([O-])c3ccccc32)cc(OC)c1OC | 8030 | > 10000 | 
COc1ccc(CC(=O)N2c3ccccc3Oc3ccccc32)cc1 | 4810 | > 10000 | 
O=C(c1ccc(C(F)(F)F)cc1)N1c2ccccc2Oc2ccc(Cl)cc21 | > 75000 |  | 
COC(=O)Nc1nc2cc(C(=O)c3cccs3)ccc2[nH]1 [NOCODAZOLE] |  |  | IC50 (NCI-H460): 68 nM; IC50 (cells): 72 nM; IC50 (DLD-1): 190 nM; IC50 (SW480): 120 nM; IC50 (COLO 205): 88 nM; IC50 (BT-549): 69 nM; IC50 (SK-OV-3): 80 nM
COc1ccc(C(=O)N2c3ccccc3[S+]([O-])c3ccc(OC)cc32)cc1 (configuration not stated) | 1650 | 23310 | 
O=C(c1ccccc1)N1c2ccccc2[S+]([O-])c2ccccc21 | > 30000 |  | 
O=C(c1ccc2c(c1)OCO2)N1c2ccccc2Oc2ccc(Cl)cc21 | 1120 | 1130 | 
Clc1ccc2c(c1)Nc1ccccc1O2 | > 30000 | > 10000 | 
COc1ccc(CC(=O)N2c3ccccc3Oc3ccc(Cl)cc32)cc1 | 550 | 1100 | 
COc1cc(C(=O)N2c3ccccc3Sc3ccccc32)cc(OC)c1OC | 1860 | 4960 | 
COc1cc2c(c(OC)c1OC)-c1ccc(OC)c(=O)cc1[C@@H](NC(C)=O)CC2 [COLCHICINE] |  |  | IC50 (NCI-H460): 27 nM; IC50 (cells): 17 nM; Activity (K562 [2]): Active; IC50 (DLD-1): 89 nM; IC50 (SW480): 30 nM; inhibition (Potorous tridactylus): Active; IC50 (COLO 205): 21 nM; IC50 (BT-549): 23 nM; IC50 (SK-OV-3): 29 nM
c1ccc2c(c1)Nc1ccccc1S2 [PHENOTHIAZINE] | > 100000 |  | 
O=C(c1ccccc1)N1c2ccccc2S(=O)(=O)c2ccccc21 | > 30000 |  | 
COc1ccc(C(=O)N2c3ccccc3Sc3ccccc32)cc1 | 330 | 2230 | 

Compound | IC50 (K562 [1]) [nM] | IC50 (Tubulin) [nM] | further results
c1ccc2c(c1)Nc1ccccc1O2 [PHENOXAZINE] | > 30000 | > 10000 | 
COc1ccc(C(=O)N2c3ccccc3Oc3ccc(Cl)cc32)cc1O | 80 | 730 | IC50 (NCI-H460): 390 nM; IC50 (cells): 27 nM; IC50 (DLD-1): 230 nM; IC50 (SW480): 240 nM; GI50 at 72 h [4]: > 10000 nM; inhibition (Potorous tridactylus): Active; IC50 (COLO 205): 2680 nM; IC50 (BT-549): 320 nM; GI50 (ASPC1): > 10000 nM; IC50 (SK-OV-3): 170 nM
COc1ccc(C(=O)N2c3ccccc3Sc3ccc(SC)cc32)cc1 | 3620 | 1430 | 
COc1ccc(C(=O)N2c3cc(Cl)ccc3Oc3ccc(Cl)cc32)cc1 | 490 | 700 | 
COc1ccc(C(=O)N2c3ccccc3Sc3ccc(C(F)(F)F)cc32)cc1 | 4600 | > 10000 | 
O=C(c1ccc(Cl)cc1)N1c2ccccc2Oc2ccc(Cl)cc21 | 20000 | 2420 | 
O=C(c1ccccc1)N1c2ccccc2Sc2ccc(Cl)cc21 | > 30000 |  | 
COc1cccc(C(=O)N2c3ccccc3Oc3ccc(Cl)cc32)c1 | 1380 | 650 | 
N#Cc1ccc2c(c1)Oc1ccccc1N2 | > 10000 | > 10000 | 
CC(=O)N1c2ccccc2Oc2ccc(Cl)cc21 | > 30000 |  | 
COc1ccc(C(=O)N2c3ccccc3Oc3cccc(C#N)c32)cc1 | 120 | 960 | 
O=C(c1ccccc1)N1c2ccccc2S(=O)(=O)c2ccc(Cl)cc21 | > 30000 |  | 
COc1cc(C(=O)N2c3ccccc3Oc3ccc(Cl)cc32)cc(OC)c1OC | 24000 |  | 
CN(C)c1ccc(C(=O)N2c3ccccc3Oc3ccc(Cl)cc32)cc1 | 1210 | 880 | 
COc1ccc(C(=O)N2c3ccccc3S(=O)(=O)c3ccc(OC)cc32)cc1 | 1580 | 4690 | 
O=C(c1ccc(Br)cc1)N1c2ccccc2Oc2ccc(Cl)cc21 | > 25000 |  | 
COc1ccc(C(=O)N2c3ccccc3S(=O)(=O)c3ccccc32)cc1 | 280 | 2530 | 
COc1ccc(CC(=O)N2c3ccccc3Sc3ccc(Cl)cc32)cc1 | 8000 |  | 
